Legend:
[1] = Metabolic stability in wild type mouse liver microsomes; type: in vitro ADME; settings: pH 7.4
In short: (§1)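 Microsomes from B6 Cyp2a(4/5)bgs-null (CYP2A/CYP2B knockout) or side-by-side wild-type mouse lung and liver, at 0.1 mg protein/ml. Buffer was 50 mM potassium phosphate pH 7.4, 3 mM MgCl2, 1 mM EDTA. […] Parent loss by LC/MS/MS. Single-exponential kel converted to T1/2; CLint = kel × volume/mg protein.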

[2] = Metabolic stability in knockout mouse liver microsomes; type: in vitro ADME
In short: as §1

[3] = B6 Cyp2a(4/5)bgs-Null, mouse, liver microsomes from knockout mice, pH 7.4

- half-life at 1 μM [1]: 1.22 h
- microsomal CLint at 1 μM [1]: 95.3 µL/min/mg
- increase in metabolic stability, transgenic vs wild type liver microsomes ([2]; 0.1 mg/ml protein): 1.7 fold
- half-life at 1 μM [2, 3]: 2.12 h
- microsomal CLint at 1 μM [2, 3]: 54.8 µL/min/mg
Structure (SMILES): Fc1cccc(Cl)c1CN1CCOCC1 [Compound 7, 4-(2-chloro-6-fluorobenzyl)morpholine]

— publication PMC3781598 (Pharmaceutical research, 2013)
